This is a sample that favours compounds with a hit; in the whole collection about 4.1% have one here.
ROMK primary: human ROMK K+ channel modulation, primary screen; P48048; Tet-inducible ROMK, thallium flux fluorescence; actives lie on both sides; B-score at 10 µM; 130,000 tested, 2% active; AID 1918;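 active means signal ratio slope over the read window, or its plate-corrected B-score, at least 3 SD from the plate mean, either direction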;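 further: B-score of the F/F0 ratio slope over 7 to 12 s after thallium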
Dynein transport: blocks dynein driven cargo transport along microtubules; 3617.4 mouse cells, GR-EGFP nuclear translocation imaging; test concentration mostly 20 µM; stimulated with dexamethasone, 1 µM; hits give low values; z-score, hits read low; 220,000 tested, 0.47% active;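 active means plate z-score of nuclear minus cytoplasmic receptor signal below a set negative limit, without overly bright fluorescence or cell loss, cut at about -3.5 in these data, passing the limit was not always enough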;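 further: z-score of nuclear minus cytoplasmic ring GR-EGFP intensity difference per well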
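medium = tetracycline-free induction medium containing charcoal-stripped FBS | probe or stimulus = dexamethasone, 1.0 µM final | timing = 48 h induction, then 1 h compound, then 30 min agonist, 37 °C | detection = automated 10x imaging of fixed Hoechst-stained cells | read-out basis = nuclear versus cytoplasmic GR-EGFP signal, averaged per well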
Cl transport mod: KCC2 (human) Cl- transport modulation; Q9H2X9; KCC2 cells, thallium flux FluoZin-2 fluorescence; B-score of Tl+ flux slope (higher = more flux/activation; lower = inhibition) at 10 µM; 190,000 tested, 2.2% active;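 active means thallium flux slope and its plate-corrected score both differing from the plate sample mean at a set confidence after two filtering rounds, in either direction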;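 further: slope of fluorescence scaled to starting intensity during 10 to 20 s after thallium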
Target sequence (Q9H2X9 whole entry, looked up): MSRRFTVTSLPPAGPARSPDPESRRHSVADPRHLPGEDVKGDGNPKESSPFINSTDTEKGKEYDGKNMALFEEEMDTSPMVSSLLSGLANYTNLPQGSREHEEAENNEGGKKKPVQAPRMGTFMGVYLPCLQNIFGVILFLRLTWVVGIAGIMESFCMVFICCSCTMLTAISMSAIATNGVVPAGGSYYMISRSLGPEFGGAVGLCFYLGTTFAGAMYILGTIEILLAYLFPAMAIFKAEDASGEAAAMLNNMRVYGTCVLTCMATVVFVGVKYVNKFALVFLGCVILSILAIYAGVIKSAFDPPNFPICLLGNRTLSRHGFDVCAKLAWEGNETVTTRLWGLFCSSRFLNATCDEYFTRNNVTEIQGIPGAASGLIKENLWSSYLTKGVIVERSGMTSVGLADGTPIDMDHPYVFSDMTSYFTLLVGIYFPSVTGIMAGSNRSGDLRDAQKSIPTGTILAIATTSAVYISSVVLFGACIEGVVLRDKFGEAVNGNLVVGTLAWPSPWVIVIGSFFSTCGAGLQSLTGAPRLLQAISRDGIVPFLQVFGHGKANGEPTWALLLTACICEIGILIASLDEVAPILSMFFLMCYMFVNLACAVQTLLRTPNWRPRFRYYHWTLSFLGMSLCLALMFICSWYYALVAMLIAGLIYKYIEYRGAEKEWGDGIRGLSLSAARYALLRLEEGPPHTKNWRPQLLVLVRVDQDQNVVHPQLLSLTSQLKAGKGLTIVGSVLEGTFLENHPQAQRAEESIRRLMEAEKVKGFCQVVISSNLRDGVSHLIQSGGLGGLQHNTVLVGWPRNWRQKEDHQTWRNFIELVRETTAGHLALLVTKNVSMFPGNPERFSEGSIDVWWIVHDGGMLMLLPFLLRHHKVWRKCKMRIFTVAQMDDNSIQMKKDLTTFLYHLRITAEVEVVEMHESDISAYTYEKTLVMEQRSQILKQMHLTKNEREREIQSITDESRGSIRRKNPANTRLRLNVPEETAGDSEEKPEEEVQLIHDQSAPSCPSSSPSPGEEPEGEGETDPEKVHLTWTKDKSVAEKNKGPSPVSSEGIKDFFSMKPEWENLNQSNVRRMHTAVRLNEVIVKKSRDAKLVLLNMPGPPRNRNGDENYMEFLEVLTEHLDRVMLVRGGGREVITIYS
DTT redox prof: compounds producing H2O2 with reducing agent – biochemical, NIH compound library profiling, artefact control for MLSCN library redox annotation, primary screen | DTT-dependent redox cycling H2O2, phenol red/HRP absorbance; 100% = 100 µM peroxide control, 0% = buffer | activation, % at 10 µM | 200,000 tested, 0.03% active;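 active means activation of at least 50% relative to the plate's high and low controls in the primary single-dose screen; inactive means activation below 50%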;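 further: compound incubated with DTT at 0.8 mM final as the reducing agent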
Autophagy HCS: alters autophagy in cells; MEF GFP-LC3 puncta imaging; test concentration mostly 10 µM; calls only at 10 µM (by protocol); 190,000 tested, 0.98% active; AID 463193;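 active means percentage of spot-positive cells more than 3 SD above its plate mean, without a fluorescence outlier flag or 80% toxicity; inconclusive means no clear call, values can overlap the other calls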;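 further: spot-positive cell cutoff set from DMSO-treated cells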
KCC2 sec1: confirmation of human KCC2 transport modulators | normalised thallium flux (F/F0 slope) at 10 µM | shares compounds with Cl transport mod | HEK293-KCC2, thallium flux, FluoZin2 fluorescence; hits give high values | AID 1713 | 3,700 tested, 15% active;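 active means thallium flux slope above the same plate's solvent-only control mean plus 3 SD; inconclusive means the two replicate wells disagree; inactive means no significant difference from solvent-only control wells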
KCC2 bumet counter: thallium flux despite bumetanide block in KCC2 cells, secondary assay 3. normalized thallium flux at 10 µM. HEK293-KCC2 + bumetanide/ouabain, thallium flux FluoZin2; hits give high values. 3,700 tested, 49% active. shares compounds with Cl transport mod;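 active means thallium entry rate above the same plate's blocked-transporter control wells by more than 3 SD; inconclusive means the two repeat wells disagree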;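 further: raw slope of fluorescence over initial fluorescence between 10 and 20 s after thallium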
KCC2 sec2: KCC2 (human) modulation, second secondary assay. normalized thallium flux at 10 µM. HEK293-KCC2, thallium flux FluoZin2 fluorescence; actives lie on both sides; F/F0 rise rate, 10–20 s post-thallium. 3,700 tested, 23% active. shares compounds with Cl transport mod. AID 1715;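 active means thallium flux slope more than 3 SD above or below the plate's solvent-only control mean, mostly below; inconclusive means the two repeat wells disagreed; inactive means no significant shift from solvent-only controls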;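 further: raw slope with 0.1% DMSO as baseline and bumetanide as block control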
HEK counter1: counter-screen for KCC2 modulators: effect in parental HEK293 cells; shares compounds with Cl transport mod; thallium flux FluoZin2, ouabain; baseline-ratio fluorescence slope, 10–20 s after thallium; thallium flux rate (normalised fluorescence) at 10 µM; 3,700 tested, 46% active; AID 1716;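 active means thallium flux rate significantly above the same plate's solvent-only control wells, beyond their mean plus 3 SD; inconclusive means the two replicate wells gave conflicting results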
KCC2 retest ouab: KCC2 (human) modulation, ouabain retest; raw Tl+ flux slope (below DMSO = inhibition, above = activation) at 10 µM; shares compounds with Cl transport mod; 3,700 tested, 48% active; HEK293-KCC2, thallium flux FluoZin2 fluorescence; bidirectional: low = inhibitor, high = activator;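 active means thallium flux slope beyond 3 SD from same-plate DMSO control mean in most replicates, usually higher, sometimes lower; inconclusive means repeat tests gave conflicting results; inactive means no significant difference from controls in most replicates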;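 further: slope of initial-normalized fluorescence between seconds 10 and 20 after thallium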
HEK293 Tl flux2: counter-screen for KCC2 modulators: effect in parental HEK293 cells | thallium flux FluoZin-2 fluorescence slope | thallium flux slope at 10 µM | 3,700 tested, 33% active | shares compounds with Cl transport mod;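 active means thallium flux slope above the same plate's solvent-control mean plus 3 SD in both duplicate wells; inconclusive means duplicate wells that disagreed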;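 further: run without ouabain in cells lacking the KCC2 cotransporter; slope of fluorescence scaled to its starting value between 10 and 20 s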
The depositor's hits bear a star.

Results for O=C(CSc1nccc(=O)[nH]1)N1CCc2ccccc2C1 ?
ROMK primary: -0.52; Dynein transport: -0.48; Cl transport mod: -4.9*; DTT redox prof: 0; Autophagy HCS: inactive; KCC2 sec1: 0.0057; KCC2 bumet counter: 0.005; KCC2 sec2: 0.023*; HEK counter1: 0.0069; KCC2 retest ouab: 0.015*; HEK293 Tl flux2: 0.0092

Results for COc1cc(CNc2ccc(CNc3ncn[nH]3)cc2)ccc1OCc1ccccc1 ?
Dynein transport: 0.067; Cl transport mod: -1.5; DTT redox prof: 0; Autophagy HCS: inactive

What do the screens show for `S=c1[nH]nc(COc2ccc(Cl)cc2)n1C1CCCCC1`?
ROMK primary: -1.6; Dynein transport: -0.43; Cl transport mod: 2.5*; DTT redox prof: 1; Autophagy HCS: inactive; KCC2 sec1: 0.0052; KCC2 bumet counter: 0.015*; KCC2 sec2: 0.033; HEK counter1: 0.012*; KCC2 retest ouab: inconclusive; HEK293 Tl flux2: 0.015*

What do the screens show for `Oc1ccc(N=C/C=C/c2cccc(Br)c2)cc1-c1nc2ccccc2s1`?
ROMK primary: 0.91; Dynein transport: -0.38; Cl transport mod: -0.45; DTT redox prof: 1; Autophagy HCS: inactive

What do the screens show for `Oc1ccccc1/C=N/Nc1nc2ccccc2o1`?
ROMK primary: 0.37; Dynein transport: -0.65; Cl transport mod: 7.2*; KCC2 sec1: 0.0064; KCC2 bumet counter: 0.012*; KCC2 sec2: 0.034; HEK counter1: 0.012*; KCC2 retest ouab: inconclusive; HEK293 Tl flux2: 0.016*

What do the screens show for `O=c1c2cc(Cl)ccc2[nH]c(=S)n1Cc1ccccn1`?
Dynein transport: -0.29; Cl transport mod: 9.9*; DTT redox prof: 0; Autophagy HCS: inactive; KCC2 sec1: 0.0073; KCC2 bumet counter: 0.067*; KCC2 sec2: 0.047*; HEK counter1: 0.036*; KCC2 retest ouab: 0.054*; HEK293 Tl flux2: 0.034*

Results for Cc1oc(-c2cccs2)nc1CN1CCC(c2ccccc2)CC1 ?
ROMK primary: -0.94; Dynein transport: -0.91; Cl transport mod: 0.68; DTT redox prof: -2; Autophagy HCS: inactive

What do the screens show for `COc1ccc(S(=O)(=O)N(C)C)cc1NS(=O)(=O)c1ccc(F)c(F)c1F`?
ROMK primary: -0.6; Dynein transport: -0.59; Cl transport mod: -0.042; DTT redox prof: -1; Autophagy HCS: inactive

Results for O=C(O)CC/C(=C\c1ccc(N2CCCC2)c([N+](=O)[O-])c1)c1nc2ccccc2s1 ?
ROMK primary: 0.98; Dynein transport: -0.71; Cl transport mod: -8.5*; DTT redox prof: -2; Autophagy HCS: inactive; KCC2 sec1: 0.007; KCC2 bumet counter: 0.0046; KCC2 sec2: 0.02*; HEK counter1: 0.0073; KCC2 retest ouab: 0.011*; HEK293 Tl flux2: 0.0097

What do the screens show for `CC(=O)c1c(C)[nH]c(-c2ccccc2)c1C`?
Dynein transport: 0.44; Cl transport mod: -0.31; DTT redox prof: 0; Autophagy HCS: inactive

What do the screens show for `COc1ccc(/C=N\NC(=O)CCN2CCN(c3ccccc3)CC2)cc1OC`?
Dynein transport: -0.44; Cl transport mod: -0.14; DTT redox prof: -3; Autophagy HCS: inactive

What do the screens show for `COc1cccc(-n2nc(C(=O)N3CC(C)CC(C)C3)c3ccccc3c2=O)c1` (stereo unspecified)?
ROMK primary: -0.19; Dynein transport: -2.9; Cl transport mod: 4.4*; DTT redox prof: 0; Autophagy HCS: inactive; KCC2 sec1: 0.0072; KCC2 bumet counter: 0.0042; KCC2 sec2: 0.032; HEK counter1: 0.0072; KCC2 retest ouab: 0.019; HEK293 Tl flux2: 0.01

What do the screens show for `COc1ccc(N=Cc2c(O)[nH]c3ccccc23)cc1`?
Dynein transport: -1.1; Cl transport mod: -1.3; DTT redox prof: 3; Autophagy HCS: inactive

Results for Oc1c(C=Nc2cccnc2)sc2ccccc12 ?
ROMK primary: -0.33; Dynein transport: -3.3; Cl transport mod: -1; DTT redox prof: 2; Autophagy HCS: inactive

Results for Cn1c(N)c(C(=O)COC(=O)/C=C/c2ccc(S(=O)(=O)N3CCOCC3)cc2)c(=O)n(C)c1=O ?
Dynein transport: 1.1; Cl transport mod: -0.91

How did COc1ccccc1-c1nnc(SCC(=O)Nc2nc(-c3ccccc3)cs2)n1C do in these assays?
Dynein transport: -0.18; Cl transport mod: -4*; DTT redox prof: 1; Autophagy HCS: inactive; KCC2 sec1: inconclusive; KCC2 bumet counter: 0.0066; KCC2 sec2: 0.032; HEK counter1: 0.0035; KCC2 retest ouab: 0.015*; HEK293 Tl flux2: 0.011

How did O=C(COC(=O)c1ccccc1C(=O)c1ccc(Cl)c([N+](=O)[O-])c1)NC1CC1 do in these assays?
ROMK primary: -0.42; Dynein transport: -1.8; Cl transport mod: -0.58; DTT redox prof: 0; Autophagy HCS: inactive

What do the screens show for `O=C(c1cc2cc([N+](=O)[O-])ccc2s1)N1CCOCC1`?
ROMK primary: 0.89; Dynein transport: 0.16; Cl transport mod: 1.6; DTT redox prof: -1; Autophagy HCS: inactive

Results for COc1ccc(-c2csc(NC(=S)NC(=O)c3cccs3)n2)cc1OC ?
ROMK primary: 0.34; Dynein transport: -0.26; Cl transport mod: 31*; DTT redox prof: -2; Autophagy HCS: inactive; KCC2 sec1: 0.01*; KCC2 bumet counter: 0.046*; KCC2 sec2: 0.056*; HEK counter1: 0.044*; KCC2 retest ouab: 0.048*; HEK293 Tl flux2: 0.044*

What do the screens show for `CC(/C=C/c1ccccc1F)=N\NC(=O)c1cccc(F)c1`?
ROMK primary: -0.41; Dynein transport: -0.33; DTT redox prof: 0; Autophagy HCS: inactive; KCC2 sec1: 0.0058; KCC2 bumet counter: 0.046*; KCC2 sec2: 0.042*; HEK counter1: 0.026*; KCC2 retest ouab: 0.041*; HEK293 Tl flux2: 0.028*

Bioassay records: PubChem, several laboratories
